Screens from PubChem.
This is a sample that favours compounds with a hit; in the whole collection about 2.3% have one here.
TRPC6 inh = inhibitors of mouse TRPC6 channel; Q61143; HEK293-TRPC6, membrane potential dye, ACh-evoked depolarization; hits give low values; B-score at 10 µM; actives 1.1% (n = 310,000); AID 2553;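 active = B-score under library mean minus 3 SD, initial fluorescence not abnormally high, positive integrated signal ratio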;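 also: B-score derived from integrated fluorescence ratio over the kinetic read; more negative B-score means stronger inhibition of depolarization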
Target sequence (Q61143 whole entry, looked up): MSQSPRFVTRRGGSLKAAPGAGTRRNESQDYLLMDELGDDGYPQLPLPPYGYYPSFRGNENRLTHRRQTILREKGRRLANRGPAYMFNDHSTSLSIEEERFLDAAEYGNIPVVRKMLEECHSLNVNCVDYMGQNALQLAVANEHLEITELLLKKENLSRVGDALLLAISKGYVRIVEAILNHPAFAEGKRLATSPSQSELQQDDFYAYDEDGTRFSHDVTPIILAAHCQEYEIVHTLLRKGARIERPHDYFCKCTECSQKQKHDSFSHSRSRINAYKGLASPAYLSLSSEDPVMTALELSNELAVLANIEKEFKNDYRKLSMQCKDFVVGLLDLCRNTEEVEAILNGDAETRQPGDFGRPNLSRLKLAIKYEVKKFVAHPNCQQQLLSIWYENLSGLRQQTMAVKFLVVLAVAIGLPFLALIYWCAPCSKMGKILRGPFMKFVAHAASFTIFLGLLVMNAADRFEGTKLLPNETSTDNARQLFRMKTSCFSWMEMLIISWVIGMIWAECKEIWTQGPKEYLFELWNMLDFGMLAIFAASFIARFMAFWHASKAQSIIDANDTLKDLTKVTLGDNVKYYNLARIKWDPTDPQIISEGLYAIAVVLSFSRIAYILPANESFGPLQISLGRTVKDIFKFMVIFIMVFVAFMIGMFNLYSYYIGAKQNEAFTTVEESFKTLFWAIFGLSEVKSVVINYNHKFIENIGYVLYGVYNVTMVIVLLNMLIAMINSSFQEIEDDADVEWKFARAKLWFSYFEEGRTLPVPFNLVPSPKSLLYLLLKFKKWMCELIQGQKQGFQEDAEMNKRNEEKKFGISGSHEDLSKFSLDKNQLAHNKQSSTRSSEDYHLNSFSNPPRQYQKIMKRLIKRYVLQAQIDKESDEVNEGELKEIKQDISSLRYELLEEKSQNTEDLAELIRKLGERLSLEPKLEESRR
TRPC4 inh = TRPC4 (mouse) channel inhibition | B-score at 10 µM | actives 0.39% (n = 300,000) | HEK293 TRPC4beta/mu-opioid, DAMGO-evoked Fluo4 calcium flux; hits give low values | Q9QUQ5;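 active = B-score over 3 SD under the library average, no early fluorescence shift, positive overall ratio signal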
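Assay system – HEK293 line stably carrying TRPC4beta and mu-opioid receptor · Doses – single dose · Detection – Fluo4 calcium-dye fluorescence, kinetic read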
TRPC6 act = activates the mouse TRPC6 cation channel; HEK293-TRPC6 membrane potential dye fluorescence; hits give high values; Q61143; B-score at 10 µM; AID 2550; actives 0.13% (n = 310,000);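 active = B-score of the integrated fluorescence ratio above library mean plus 3 SD, and starting fluorescence ratio within library mean plus 5 SD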;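 also: higher score means more depolarization so channel activation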
TRPC4 act = activators of mouse TRPC4 channel. HEK293 TRPC4beta/mu-opioid, Fluo4 calcium fluorescence; hits give high values. B-score at 10 µM. Q9QUQ5. actives 0.49% (n = 310,000). AID 2237;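 active = B-score above 5 SD of library B-scores, and initial fluorescence ratio not above library mean plus 5 SD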;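 also: positive B-score marks a calcium rise read as TRPC4 activation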
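System: HEK293 cells stably co-expressing mouse TRPC4beta and mu-opioid receptor; Schedule: Fluo4 dye loading 45 min at room temperature, 110 s recording; Detection: Fluo4 fluorescence, kinetic; Evaluation: B-scored integrated calcium fluorescence ratio; Controls: buffer (low) and maximal DAMGO (high).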
TRPC4 PAM = TRPC4 (mouse) allosteric potentiation. Q9QUQ5. HEK293 TRPC4beta/mu-opioid, DAMGO EC20, Fluo-4 Ca2+ flux; hits give high values. B-score at 10 µM. actives 0.42% (n = 310,000). AID 2227;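 active = B-score of calcium response area above 5 SD of library B-scores, with initial fluorescence ratio within 5 SD of library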;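 also: B-score of integrated fluorescence ratio over time as area under calcium response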
TRPC4 spec 2 = mouse TRPC4 off-target activity of TRPC6 inhibitors, second screen. HEK293 TRPC4/MOR, membrane potential dye fluorescence; channel activated by saturating DAMGO dose. inhibition, % at 10 µM. actives 42% (n = 920). AID 2776. shares compounds with TRPC6 inh;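 active = compounds whose fluorescence signal differed from control wells by over 3 SD, either direction, in both duplicate plates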
TRPC4 spec = selectivity of TRPC6 inhibitors: effect on mouse TRPC4. actives 61% (n = 920). HEK293 TRPC4/mu-opioid, membrane potential fluorescence. shares compounds with TRPC6 inh. AID 2777. activity change, negative = inhibition, % at 10 µM;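 active = rise or fall in signal beyond 3 SD of buffer-only wells in both replicate plates, either sign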;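 also: integrated kinetic ratio of fluorescence range over baseline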
HEK293 MPD ctr 2-1 = second check of TRPC6 inhibitor effects in parental HEK293 cells; shares compounds with TRPC6 inh; parental HEK293 membrane potential dye fluorescence; maximal acetylcholine challenge after compound addition; signal change vs control, % at 10 µM; actives 31% (n = 920);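 active = membrane potential signal moving either way by over 3 SD of the maximum-effect control, in both duplicate plates, meaning non-specific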
HEK293 MPD ctr-1 = checks TRPC6 inhibitor effects in parental HEK293 cells; shares compounds with TRPC6 inh; parental HEK293 membrane potential dye fluorescence; membrane potential signal change, % at 10 µM; actives 60% (n = 920); AID 2780;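 active = membrane potential signal shifting up or down by more than 3 SD of buffer-only wells, on both duplicate plates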
HEK293 MPD ctr-2 = counter-screen for TRPC6 modulators: effect in parental HEK293 cells; shares compounds with TRPC6 inh; membrane potential dye fluorescence; membrane potential signal change, % at 10 µM; actives 51% (n = 2,400); AID 488924;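 active = membrane potential signal moves up or down beyond 5 SD from buffer-only wells, on both duplicate plates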
HEK293 MPD ctr 2-2 = second counter-screen for TRPC6 modulators: effect in parental HEK293 cells | shares compounds with TRPC6 inh | membrane potential dye fluorescence; after compound, maximal acetylcholine stimulation | inhibition, % at 10 µM | actives 14% (n = 2,400) | AID 488926;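 active = membrane potential signal drops by more than 5 SD from the mean control signal, in both duplicate plates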;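 also: plate controls were acetylcholine ECmax control wells for no effect and buffer only wells for full effect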
TRPC4/MOR mod = selectivity of TRPC6 modulators against mouse TRPC4; shares compounds with TRPC6 inh; percent change from control (negative = decrease, positive = increase), % at 10 µM; HEK293 TRPC4/mu-opioid, membrane potential fluorescence; actives 69% (n = 2,400);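 active = membrane potential signal moved up or down beyond 5 SD of buffer control wells, in both duplicate plates, actives on both sides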;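 also: plate controls were assay buffer wells for no effect and DAMGO maximal-effect wells for full effect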
TRPC4/MOR inh 2 = second selectivity test of TRPC6 modulators against mouse TRPC4; shares compounds with TRPC6 inh; HEK293 TRPC4/mu-opioid, membrane potential dye fluorescence; stimulated with maximal-effect DAMGO; inhibition, % at 10 µM; actives 55% (n = 2,400); AID 488928;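 active = drop in membrane potential signal beyond 5 SD of the control wells in both duplicate plates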;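 also: TRPC4 counter screen for TRPC6 hits run under conditions tuned for TRPC6 not TRPC4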
TRPC6 block conf = mouse TRPC6 inhibitor confirmation; shares compounds with TRPC6 inh; HEK293-TRPC6, membrane potential dye, ACh-evoked depolarization; inhibition, % at 10 µM; actives 43% (n = 3,300); AID 488960;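 active = fluorescence ratio falls more than 5 SD below the full-stimulation control mean, in both duplicate runs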;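 also: integrated fluorescence ratio of peak minus minimum over baseline after agonist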
TRPC6 act confirm = confirmation of mouse TRPC6 activators | activation, % at 10 µM | actives 11% (n = 2,800) | shares compounds with TRPC6 inh | HEK293-TRPC6 membrane potential dye fluorescence, FDSS;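 active = ratio signal rise beyond 5 SD above unstimulated control wells' mean, seen in both duplicate runs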;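 also: plate controls were buffer EC0 wells for no effect and acetylcholine ECmax response for full effect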
The depositor's hits bear a star.

Screening O=[N+]([O-])c1cc(C(F)(F)F)ccc1N1CCN(S(=O)(=O)c2ccc3c(c2)CCCC3)CC1 returned TRPC6 inh inactive, TRPC4 inh inactive, TRPC6 act inactive, TRPC4 act inactive and TRPC4 PAM inactive.
Screening Cc1ccc(C(=O)Sc2cccccc2=O)cc1 returned TRPC6 inh inactive, TRPC4 inh inactive, TRPC6 act inactive, TRPC4 act inactive and TRPC4 PAM inactive.
Screening Cc1ccc(C(=O)C[n+]2cc(-c3ccc(C)cc3)n3c2CCCCC3)cc1 returned TRPC6 inh -5.4*, TRPC4 inh inactive, TRPC6 act 12*, TRPC4 act inactive, TRPC4 PAM inactive, HEK293 MPD ctr-2 265%*, HEK293 MPD ctr 2-2 inactive, TRPC4/MOR mod 48%*, TRPC4/MOR inh 2 42%*, TRPC6 block conf 51%* and TRPC6 act confirm 90%*.
Screening Cc1cc(C)c2sc(N(CCCN(C)C)C(=O)c3ccc(Br)s3)nc2c1 returned TRPC6 inh -9.6*, TRPC4 inh inactive, TRPC6 act inactive, TRPC4 act inactive, TRPC4 PAM inactive, TRPC4 spec 2 35%*, TRPC4 spec -17%*, HEK293 MPD ctr 2-1 inactive, HEK293 MPD ctr-1 inactive, TRPC6 block conf 78%* and TRPC6 act confirm inactive.
For CN(C)CCCOc1ccc(C(C)(C)c2ccccc2)cc1 the results were TRPC6 inh inactive, TRPC4 inh inactive, TRPC6 act inactive, TRPC4 act inactive and TRPC4 PAM inactive.
`Cc1ccc(C(=O)Nc2nc3ccccc3n2CCN2CCCC2)cc1` gave TRPC6 inh -11*, TRPC4 inh inactive, TRPC6 act inactive, TRPC4 act inactive, TRPC4 PAM inactive, HEK293 MPD ctr-2 -130%*, HEK293 MPD ctr 2-2 74%*, TRPC4/MOR mod -30%*, TRPC4/MOR inh 2 88%*, TRPC6 block conf 92%* and TRPC6 act confirm inactive.
COCCCn1c(=N)c(C(=O)NCC2CCCO2)cc2c(=O)n3cccc(C)c3nc21 (stereo not given) was read as TRPC6 inh -6.4*, TRPC4 inh inactive, TRPC6 act inactive, TRPC4 act inactive, TRPC4 PAM inactive, HEK293 MPD ctr-2 146%*, HEK293 MPD ctr 2-2 80%*, TRPC4/MOR mod 20%*, TRPC4/MOR inh 2 28%*, TRPC6 block conf 40%* and TRPC6 act confirm inactive.
For Cc1nc(NCCc2ccccc2F)c(C#N)c(C)c1[N+](=O)[O-] the results were TRPC6 inh inactive, TRPC4 inh inactive, TRPC6 act inactive, TRPC4 act inactive and TRPC4 PAM inactive.
Screening O=C(Nc1cccc2ccccc12)N(CCO)C1CCS(=O)(=O)C1 (stereo not given) returned TRPC6 inh inactive, TRPC4 inh inactive, TRPC6 act inactive, TRPC4 act inactive and TRPC4 PAM inactive.
COc1cnc(-c2ccccn2)nc1Oc1cccc(Cl)c1 was read as TRPC6 inh -5.5*, TRPC4 inh inactive, TRPC6 act inactive, TRPC4 act inactive, TRPC4 PAM inactive, HEK293 MPD ctr-2 inactive, HEK293 MPD ctr 2-2 inactive, TRPC4/MOR mod inactive, TRPC4/MOR inh 2 inactive, TRPC6 block conf inactive and TRPC6 act confirm inactive.
`Cc1c(CCOC(=O)C23CC4CC(CC(C4)C2)C3)sc[n+]1Cc1ccccc1` gave TRPC6 inh -7.5*, TRPC4 inh inactive, TRPC6 act inactive, TRPC4 act inactive, TRPC4 PAM inactive, TRPC4 spec 2 inactive, TRPC4 spec inactive, HEK293 MPD ctr 2-1 -9.5%*, HEK293 MPD ctr-1 inactive, TRPC6 block conf 88%* and TRPC6 act confirm inactive.
CC(C)CNCC(=O)N1c2ccccc2Sc2ccccc21 was read as TRPC6 inh -5.7*, TRPC4 inh inactive, TRPC6 act inactive, TRPC4 act inactive, TRPC4 PAM inactive, HEK293 MPD ctr-2 124%*, HEK293 MPD ctr 2-2 inactive, TRPC4/MOR mod 16%*, TRPC4/MOR inh 2 56%* and TRPC6 block conf inactive.
Screening Cc1ccc(OCC(=O)N/N=C/c2cccc3cccnc23)cc1 returned TRPC6 inh inactive, TRPC4 inh inactive, TRPC6 act inactive, TRPC4 act inactive and TRPC4 PAM inactive.
CCCC[C@@H]1CNCCN1CCc1cccc(F)c1 was read as TRPC6 inh inactive, TRPC4 inh inactive, TRPC6 act inactive, TRPC4 act inactive and TRPC4 PAM inactive.
Screening OCCCNc1c2ccccc2nc2ccccc12 returned TRPC6 inh -6.1*, TRPC4 inh -6*, TRPC6 act inactive, TRPC4 act inactive, TRPC4 PAM inactive, HEK293 MPD ctr-2 -231%*, HEK293 MPD ctr 2-2 inactive, TRPC4/MOR mod -36%*, TRPC4/MOR inh 2 46%*, TRPC6 block conf 37%* and TRPC6 act confirm inactive.
